Source: BindingDB's records for doi:10.1021/acs.jmedchem.9b02004 (University of Illinois At Chicago, 2020)

Molecular target: T1, Acid ceramidase (Homo sapiens, UniProt Q13510)
T1 sequence (Q13510 whole entry): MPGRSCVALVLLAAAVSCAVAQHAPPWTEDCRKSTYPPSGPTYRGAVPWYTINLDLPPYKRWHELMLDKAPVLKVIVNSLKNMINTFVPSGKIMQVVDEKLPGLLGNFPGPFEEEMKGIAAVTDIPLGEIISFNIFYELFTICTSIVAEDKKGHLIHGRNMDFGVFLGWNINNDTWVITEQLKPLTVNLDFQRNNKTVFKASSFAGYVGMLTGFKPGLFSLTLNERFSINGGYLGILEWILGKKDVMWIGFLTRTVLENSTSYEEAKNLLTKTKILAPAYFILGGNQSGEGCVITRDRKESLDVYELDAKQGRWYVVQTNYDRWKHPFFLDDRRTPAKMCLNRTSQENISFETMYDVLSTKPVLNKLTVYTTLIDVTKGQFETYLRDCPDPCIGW
Assay: Time-dependent inhibition of human acid ceramidase expressed in HEK293 cells using Rbm14-12 as substrate by fluorescence assay
Method in brief: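 hAC-enriched lysates with fluorogenic substrate Rbm 14-12; vehicle 1% DMSO; time-dependent inhibition analysed for ki/KI and ki; two independent experiments, each in two technical replicates.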

Q: How did the kinact turn out when `CC(C)CNC(=O)n1c(=O)oc2cc(C3CCN(C)CC3)ccc21` was run?
A: The kinact was 0.0025 s⁻¹.
